ChEMBL document CHEMBL3393009 (J Med Chem, 2015)
Active and inactive are the calls of the source. No cut-off for these calls is given here.

How the values were obtained:
[1] = target: T1, Tyrosine-protein kinase JAK1 (Homo sapiens, UniProt P23458); assay: Inhibition of JAK1 (JH2 domain-pseudokinase) (unknown origin) at 1 uM
[2] = Drug coverage index, ratio fCmax in Wistar Han rat at 60 mg/kg, po bid for 14 days to IC50 for LRRK2 S395 phosphorylation in Wistar Han rat brain at 6 to 60 mg/kg, po bid for 14 days; type: ADME, organism-based; conditions: in vivo, 336 h
Method in brief: (§1)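 Wistar Han rats (200–300 g, 8–11 weeks old) were dosed by oral gavage twice daily for 14 days. Vehicle was 10% propylene glycol/20% PEG400/70% 9.5% methocellulose.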

Rattus norvegicus [3] = assay: Toxicity in Wistar Han rat assessed as changes in urinary biomarkers at 6 to 60 mg/kg, po bid for 14 days; type: organism-based, Urine; parameters: dose 6-60 mg/kg, route oral; conditions: in vivo, 336 h
Method in brief: (§2)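 Wistar Han rats (200–300 g, 8–11 weeks) dosed by oral gavage twice daily for 14 days. Vehicle: 10% propylene glycol/20% PEG400/70% methylcellulose solution. RBC parameters, electrolytes, food consumption, body weight, clinical chemistry and urinary biomarkers recorded.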

[4] = target: T1, Tyrosine-protein kinase JAK1; assay: Inhibition of JAK1 (JH1 domain-catalytic) (unknown origin) at 1 uM
[5] = Tmax in dog at 5 mg/kg, po; type: ADME, organism-based, Canis lupus familiaris; parameters: dose 5 mg/kg, route oral; conditions: in vivo
Rattus norvegicus [6] = assay: fAUC in Wistar Han rat at 60 mg/kg, po bid for 14 days; type: ADME, organism-based; parameters: dose 60 mg/kg, route oral; conditions: in vivo, 336 h
Method in brief: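 Wistar Han rats dosed orally twice daily in 10% propylene glycol/20% PEG400/methylcellulose vehicle. Unbound plasma exposure measured on days 1 and 11.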

[7] = Tmax in rat at 5 mg/kg, po; type: ADME, organism-based; parameters: dose 5 mg/kg, route oral; conditions: in vivo
Rattus norvegicus [8] = assay: Toxicity in Wistar Han rat assessed as changes in food consumption at 6 to 60 mg/kg, po bid for 14 days; type: organism-based; parameters: dose 6-60 mg/kg, route oral; conditions: in vivo, 336 h; method in brief: as §2
Rattus norvegicus [9] = assay: Toxicity in Wistar Han rat assessed as changes in RBC parameters at 6 to 60 mg/kg, po bid for 14 days; type: organism-based; parameters: dose 6-60 mg/kg, route oral; conditions: in vivo, 336 h; method in brief: as §2
[10] = Oral bioavailability in non-human primate at 5 mg/kg; type: ADME, organism-based; conditions: monkey, in vivo
Rattus norvegicus [11] = assay: Drug coverage index, ratio fAUC in Wistar Han rat at 6 mg/kg, po bid for 14 days to IC50 for LRRK2 […] phosphorylation in Wistar Han rat brain at 6 to 60 mg/kg, po bid for 14 days; type: ADME, organism-based; conditions: in vivo, 336 h; method in brief: as §1
[12] = Cytotoxicity against human THLE cells by in-vitro ATP depletion assay; type: cell-based
Rattus norvegicus [13] = assay: Drug coverage index, ratio fAUC in Wistar Han rat at 20 mg/kg, po bid for 14 days to IC50 for LRRK2 […] phosphorylation in Wistar Han rat brain at 6 to 60 mg/kg, po bid for 14 days; type: ADME, organism-based; conditions: in vivo, 336 h; method in brief: as §1
[14] = Drug coverage index, ratio fCmax in Wistar Han rat at 6 mg/kg, po bid for 14 days to IC50 for LRRK2 […] phosphorylation in Wistar Han rat brain at 6 to 60 mg/kg, po bid for 14 days; type: ADME, organism-based; conditions: in vivo, 336 h; method in brief: as §1
Mus musculus [15] = assay: Potency index, ratio of IC50 for LRRK2 […] mutant […] phosphorylation in BAC-transgenic mouse at 3 to 100 mg/kg, sc to IC50 for wild type LRRK2 […] phosphorylation in BAC-transgenic C57BL/6J mouse brain at 3 to 100 mg/kg, sc; type: functional
Method in brief: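 Four-month-old C57BL/6J mice and seven-month-old LRRK2 BAC-transgenic G2019S mice received single subcutaneous doses. Vehicle was 10% NMP in 20% SBECD. Brain was collected 90 min after dosing and snap frozen. LRRK2 pS935 phosphorylation was measured in brain lysate. An unbound-drug IC50 was estimated from the dose–response in each strain.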

Rattus norvegicus [16] = assay: Drug coverage index, ratio fAUC in Wistar Han rat at 60 mg/kg, po bid for 14 days to IC50 for LRRK2 […] phosphorylation in Wistar Han rat brain at 6 to 60 mg/kg, po bid for 14 days; type: ADME, organism-based; conditions: in vivo, 336 h; method in brief: as §1
[17] = target: Serine/threonine-protein kinase 26 (Homo sapiens, UniProt Q9P289); assay: Inhibition of human recombinant MST4 using Ser/Thr peptide 7 substrate after 60 mins by Z-Lyte assay
Method in brief: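 Z-Lyte FRET assay, final 2 μM Ser/Thr peptide 7, 75 μM ATP, 18 nM kinase. Buffer 50 mM HEPES (pH 7.0 for MST2, 7.5 for MST4), 10 mM MgCl2, 1 mM EGTA, 0.01% Brij-35. Stopped at 45 min (MST2) or 60 min (MST4). Excitation 400 nm, emission 445/520 ratio converted to percent phosphorylation for IC50.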

[18] = target: T2, Serine/threonine-protein kinase 3 (Homo sapiens, UniProt Q13188); assay: Inhibition of human recombinant MST2 using Ser/Thr peptide 7 substrate after 45 mins by Z-Lyte assay
T2 sequence (Q13188 whole entry): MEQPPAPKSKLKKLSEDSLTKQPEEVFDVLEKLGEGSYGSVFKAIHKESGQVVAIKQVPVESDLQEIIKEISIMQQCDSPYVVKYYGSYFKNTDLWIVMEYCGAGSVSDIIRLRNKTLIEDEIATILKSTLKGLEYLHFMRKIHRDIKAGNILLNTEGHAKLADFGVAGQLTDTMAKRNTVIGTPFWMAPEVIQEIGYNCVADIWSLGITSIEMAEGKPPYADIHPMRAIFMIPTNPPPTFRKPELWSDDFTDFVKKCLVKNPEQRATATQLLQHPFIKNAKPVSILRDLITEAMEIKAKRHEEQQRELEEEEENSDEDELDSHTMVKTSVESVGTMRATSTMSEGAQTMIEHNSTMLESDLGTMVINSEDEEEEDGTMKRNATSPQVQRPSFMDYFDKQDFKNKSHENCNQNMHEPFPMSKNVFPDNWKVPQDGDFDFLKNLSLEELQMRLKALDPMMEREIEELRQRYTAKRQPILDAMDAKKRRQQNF

Rattus norvegicus [19] = assay: Toxicity in Wistar Han rat assessed as changes in body weight at 6 to 60 mg/kg, po bid for 14 days; type: organism-based; parameters: dose 6-60 mg/kg, route oral; conditions: in vivo, 336 h; method in brief: as §2
[20] = Tmax in non-human primate at 5 mg/kg, po; type: ADME, organism-based; parameters: dose 5 mg/kg, route oral; conditions: monkey, in vivo
[21] = target: Tyrosine-protein kinase JAK2 (Homo sapiens, UniProt O60674); assay: Inhibition of JAK2 (JH1 domain-catalytic) (unknown origin) at 1 uM
Mus musculus [22] = assay: Inhibition of wild type LRRK2 […] phosphorylation in BAC-transgenic C57BL/6J mouse kidney at 3 to 100 mg/kg, sc measured after 90 mins post dose; type: functional; conditions: dose mg/kg 3-100; route subcutaneous
Method in brief: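 Mice given compound subcutaneously in 10% NMP/20% SBECD vehicle: four-month-old C57BL/6J (wild type) or seven-month-old LRRK2 BAC-Tg G2019S. Tissues collected 90 min after dose. pS935, and pS1292 (custom antibody) in transgenic brain, read by Western blot of brain/kidney lysates against vehicle controls. Mean ± SEM.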

[23] = Cmax in dog at 5 mg/kg, po; type: ADME, organism-based, Canis lupus familiaris; parameters: dose 5 mg/kg, route oral; conditions: in vivo
Mus musculus [24] = assay: Effect on total LRRK2 protein level in BAC-transgenic C57BL/6J mouse kidney at 3 to 100 mg/kg, sc measured after 90 mins post dose; type: ADME, organism-based; parameters: dose 3-100 mg/kg, route subcutaneous; conditions: in vivo, 1.5 h
[25] = AUC in dog at 5 mg/kg, po; type: ADME, organism-based, Canis lupus familiaris; parameters: dose 5 mg/kg, route oral; conditions: plasma
[26] = Oral bioavailability in rat at 5 mg/kg; type: ADME, organism-based; conditions: in vivo

T1 sequence (P23458 whole entry, the tested form may be a part): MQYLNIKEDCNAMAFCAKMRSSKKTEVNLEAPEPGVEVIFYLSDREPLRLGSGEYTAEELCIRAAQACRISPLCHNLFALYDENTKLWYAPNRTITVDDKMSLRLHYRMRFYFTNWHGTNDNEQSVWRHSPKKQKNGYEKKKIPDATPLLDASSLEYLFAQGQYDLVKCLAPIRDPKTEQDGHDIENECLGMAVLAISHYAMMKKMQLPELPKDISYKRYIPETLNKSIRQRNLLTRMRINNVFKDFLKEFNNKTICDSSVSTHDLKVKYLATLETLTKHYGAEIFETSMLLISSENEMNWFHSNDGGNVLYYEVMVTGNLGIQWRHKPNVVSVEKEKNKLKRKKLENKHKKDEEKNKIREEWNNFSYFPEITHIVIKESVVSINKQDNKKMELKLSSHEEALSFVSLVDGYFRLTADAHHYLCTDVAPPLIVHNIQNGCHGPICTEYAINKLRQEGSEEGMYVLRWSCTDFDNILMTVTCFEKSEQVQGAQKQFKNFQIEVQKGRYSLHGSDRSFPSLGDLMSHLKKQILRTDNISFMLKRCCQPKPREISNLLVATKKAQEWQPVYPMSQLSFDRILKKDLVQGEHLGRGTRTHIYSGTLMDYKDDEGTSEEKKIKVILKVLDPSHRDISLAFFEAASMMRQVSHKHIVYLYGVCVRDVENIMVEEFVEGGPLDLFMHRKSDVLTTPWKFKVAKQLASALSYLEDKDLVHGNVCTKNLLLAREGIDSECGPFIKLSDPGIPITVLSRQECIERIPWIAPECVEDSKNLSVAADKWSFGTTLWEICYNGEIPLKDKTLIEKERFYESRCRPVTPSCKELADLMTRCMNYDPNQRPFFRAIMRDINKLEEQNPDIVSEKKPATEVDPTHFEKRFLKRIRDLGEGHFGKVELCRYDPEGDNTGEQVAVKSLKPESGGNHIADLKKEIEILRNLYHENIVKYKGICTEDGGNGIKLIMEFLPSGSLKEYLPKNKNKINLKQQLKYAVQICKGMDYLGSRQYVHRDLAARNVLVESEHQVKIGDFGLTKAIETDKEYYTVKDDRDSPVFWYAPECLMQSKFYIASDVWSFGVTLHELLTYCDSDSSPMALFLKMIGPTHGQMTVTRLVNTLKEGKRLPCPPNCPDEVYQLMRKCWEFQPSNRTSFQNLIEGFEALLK
Tyrosine-protein kinase JAK2, sequence (O60674 whole entry, the tested form may be a part): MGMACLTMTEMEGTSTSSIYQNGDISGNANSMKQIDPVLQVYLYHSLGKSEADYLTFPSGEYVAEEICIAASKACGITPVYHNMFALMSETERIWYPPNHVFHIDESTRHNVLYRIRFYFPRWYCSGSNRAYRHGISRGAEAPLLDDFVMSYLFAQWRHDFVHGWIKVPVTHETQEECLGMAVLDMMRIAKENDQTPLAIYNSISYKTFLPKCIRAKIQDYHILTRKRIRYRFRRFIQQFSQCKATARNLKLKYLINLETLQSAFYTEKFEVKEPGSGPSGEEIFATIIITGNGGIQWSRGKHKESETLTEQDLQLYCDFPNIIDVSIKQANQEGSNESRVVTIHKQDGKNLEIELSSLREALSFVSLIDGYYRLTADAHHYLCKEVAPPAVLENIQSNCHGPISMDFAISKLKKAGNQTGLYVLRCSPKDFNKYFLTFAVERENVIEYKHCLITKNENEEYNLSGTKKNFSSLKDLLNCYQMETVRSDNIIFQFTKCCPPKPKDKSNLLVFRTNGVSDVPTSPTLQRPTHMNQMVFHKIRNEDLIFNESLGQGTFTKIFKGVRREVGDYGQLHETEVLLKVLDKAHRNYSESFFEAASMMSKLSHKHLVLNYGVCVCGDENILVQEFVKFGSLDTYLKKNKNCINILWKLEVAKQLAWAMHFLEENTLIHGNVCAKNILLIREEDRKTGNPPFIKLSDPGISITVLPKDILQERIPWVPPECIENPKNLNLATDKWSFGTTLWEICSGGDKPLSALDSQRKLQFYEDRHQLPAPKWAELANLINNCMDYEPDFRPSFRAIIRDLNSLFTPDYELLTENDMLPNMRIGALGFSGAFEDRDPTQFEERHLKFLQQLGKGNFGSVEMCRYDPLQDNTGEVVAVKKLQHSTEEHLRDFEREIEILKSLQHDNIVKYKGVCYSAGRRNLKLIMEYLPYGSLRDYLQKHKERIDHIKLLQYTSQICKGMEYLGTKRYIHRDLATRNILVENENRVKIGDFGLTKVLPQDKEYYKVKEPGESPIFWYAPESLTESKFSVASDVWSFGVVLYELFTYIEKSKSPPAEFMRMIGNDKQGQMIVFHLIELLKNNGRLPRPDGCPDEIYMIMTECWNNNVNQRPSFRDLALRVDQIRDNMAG
Serine/threonine-protein kinase 26, sequence (Q9P289 whole entry): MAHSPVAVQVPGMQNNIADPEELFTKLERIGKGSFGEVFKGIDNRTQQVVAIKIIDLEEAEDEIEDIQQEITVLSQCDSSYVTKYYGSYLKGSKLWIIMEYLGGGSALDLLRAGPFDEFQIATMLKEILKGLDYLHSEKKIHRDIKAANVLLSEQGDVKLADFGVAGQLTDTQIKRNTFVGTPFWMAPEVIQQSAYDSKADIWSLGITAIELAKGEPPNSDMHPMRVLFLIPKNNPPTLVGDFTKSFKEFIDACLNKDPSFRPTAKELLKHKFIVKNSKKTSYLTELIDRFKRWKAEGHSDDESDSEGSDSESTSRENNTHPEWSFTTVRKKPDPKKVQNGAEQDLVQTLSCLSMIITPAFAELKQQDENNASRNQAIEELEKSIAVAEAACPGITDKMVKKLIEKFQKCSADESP

**Q.** Which results are given for `N#Cc1cccc(-c2c[nH]c3ncnc(N4CCOCC4)c23)c1`?
**A.** inhibition [1]: inactive; Ratio [2]: 70; Activity (Rattus norvegicus [3]): Non-toxic; inhibition [4]: inactive; Tmax [5]: 22.8 min; fAUC (Rattus norvegicus [6]): 11.17 µM·h; Tmax [7]: 30 min; Activity (Rattus norvegicus [8]): Non-toxic; Activity (Rattus norvegicus [9]): Non-toxic; bioavailability [10]: 3.5%; Ratio (Rattus norvegicus [11]): 2; IC50 [12]: > 223000 nM; Ratio (Rattus norvegicus [13]): 12; Ratio [14]: 6; Ratio IC50 (Mus musculus [15]): 10; Ratio (Rattus norvegicus [16]): 31; IC50 [17]: 178 nM; IC50 [18]: 22 nM; Activity (Rattus norvegicus [19]): Non-toxic; Tmax [20]: 120 min; inhibition [21]: inactive; fIC50 (Mus musculus [22]): 11 nM; Cmax [23]: 15 ng/mL; Activity (Mus musculus [24]): Non-toxic; AUC [25]: 10 ng·h/mL; bioavailability [26]: 41%
